The test system of one data set is KB cells. Kind of data set: cells. It is filed as cell-based. The following applies: Homo sapiens, read-out: IC50 ± SD.
A further data set concerns KB/VCR cells. Briefly: cells. The following applies: Homo sapiens, read-out: IC50 ± SD. It is filed as cell-based.
The next data set concerns heart tissues. Briefly: TUNEL assay of heart tissues. Format: in vivo. Particulars: male and female Balb/c mice. In outline: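 Heart tissue came from the 3-week mouse study: vehicle; test compound 100 mg/kg gavage twice weekly; ADM 20 mg/kg i.p. on day 6; combination. Paraffin sections (4 µm) were stained with an in situ TUNEL kit, and positive cells were counted in three random fields per slide by light microscopy. Percent apoptotic cells was compared by one-way ANOVA with Dunnett's test.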

Another data set concerns the target CYP3A4 (Homo sapiens, UniProt P08684). Kind of data set: CYP inhibition in pooled human liver microsomes, CYP3A4. It is filed as biochemical. For orientation: Liver microsomes are vesicles of endoplasmic reticulum, rich in cytochrome P450 enzymes.
The target in a further data set is T1, CYP1A2 (Homo sapiens, UniProt P05177).
T1 sequence (P05177 1-516): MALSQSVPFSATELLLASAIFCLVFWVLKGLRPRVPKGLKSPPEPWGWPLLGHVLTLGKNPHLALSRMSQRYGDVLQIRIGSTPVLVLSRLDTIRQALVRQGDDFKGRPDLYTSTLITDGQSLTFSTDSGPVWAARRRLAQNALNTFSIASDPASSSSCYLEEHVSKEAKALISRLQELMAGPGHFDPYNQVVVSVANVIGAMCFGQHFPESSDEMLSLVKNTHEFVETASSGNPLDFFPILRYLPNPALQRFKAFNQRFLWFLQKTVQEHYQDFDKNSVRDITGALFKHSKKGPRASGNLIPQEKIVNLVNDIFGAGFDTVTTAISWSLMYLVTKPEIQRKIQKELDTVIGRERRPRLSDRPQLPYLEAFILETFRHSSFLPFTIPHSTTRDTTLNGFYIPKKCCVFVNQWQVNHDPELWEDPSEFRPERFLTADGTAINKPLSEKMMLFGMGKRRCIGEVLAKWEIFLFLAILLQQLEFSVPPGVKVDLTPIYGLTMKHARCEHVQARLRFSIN
Briefly: CYP inhibition in pooled human liver microsomes, CYP1A2. It is filed as biochemical.

A further data set concerns the target T2, CYP2B6 (Homo sapiens, UniProt P20813).
T2 sequence (P20813 1-491): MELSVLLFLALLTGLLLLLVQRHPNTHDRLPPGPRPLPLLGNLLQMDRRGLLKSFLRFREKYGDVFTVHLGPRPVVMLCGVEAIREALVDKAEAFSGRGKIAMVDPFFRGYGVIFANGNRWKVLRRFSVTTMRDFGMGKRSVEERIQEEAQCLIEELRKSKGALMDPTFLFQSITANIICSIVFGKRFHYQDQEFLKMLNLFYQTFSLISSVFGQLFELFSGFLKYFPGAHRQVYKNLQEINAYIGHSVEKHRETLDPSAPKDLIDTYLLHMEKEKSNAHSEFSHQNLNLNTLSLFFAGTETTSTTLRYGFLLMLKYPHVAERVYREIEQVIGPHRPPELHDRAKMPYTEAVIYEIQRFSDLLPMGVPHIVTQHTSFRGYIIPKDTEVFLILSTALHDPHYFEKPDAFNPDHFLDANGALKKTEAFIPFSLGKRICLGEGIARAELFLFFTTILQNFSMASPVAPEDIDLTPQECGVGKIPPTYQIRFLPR
Briefly: CYP inhibition in pooled human liver microsomes, CYP2B6. Format: biochemical. The following applies: CYP2B6, Bupropion hydroxylation.

In a further data set the target is T3, CYP2C8 (Homo sapiens, UniProt P10632).
T3 sequence (P10632 1-490): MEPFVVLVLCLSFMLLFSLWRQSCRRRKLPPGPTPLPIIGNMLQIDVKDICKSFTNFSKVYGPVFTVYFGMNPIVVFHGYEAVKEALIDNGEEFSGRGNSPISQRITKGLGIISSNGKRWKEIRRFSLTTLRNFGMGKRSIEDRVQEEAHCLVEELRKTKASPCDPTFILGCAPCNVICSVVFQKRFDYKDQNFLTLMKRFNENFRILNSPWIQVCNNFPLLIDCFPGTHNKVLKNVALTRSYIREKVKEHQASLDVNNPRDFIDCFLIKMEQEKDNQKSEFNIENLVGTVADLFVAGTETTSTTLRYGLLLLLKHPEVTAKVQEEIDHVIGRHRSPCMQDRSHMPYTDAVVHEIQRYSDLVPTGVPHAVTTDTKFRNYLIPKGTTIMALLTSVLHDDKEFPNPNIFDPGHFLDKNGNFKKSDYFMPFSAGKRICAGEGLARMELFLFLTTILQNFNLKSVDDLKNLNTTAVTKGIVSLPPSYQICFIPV
Briefly: CYP inhibition in pooled human liver microsomes, CYP2C8. It is filed as biochemical. The following applies: CYP2C8, Amodiaquine N-deethylation.

In another data set the target is CYP2C9 (Homo sapiens, UniProt P11712). Briefly: CYP inhibition in pooled human liver microsomes, CYP2C9. It is filed as biochemical.
Chain of CYP2C9 (P11712 whole entry): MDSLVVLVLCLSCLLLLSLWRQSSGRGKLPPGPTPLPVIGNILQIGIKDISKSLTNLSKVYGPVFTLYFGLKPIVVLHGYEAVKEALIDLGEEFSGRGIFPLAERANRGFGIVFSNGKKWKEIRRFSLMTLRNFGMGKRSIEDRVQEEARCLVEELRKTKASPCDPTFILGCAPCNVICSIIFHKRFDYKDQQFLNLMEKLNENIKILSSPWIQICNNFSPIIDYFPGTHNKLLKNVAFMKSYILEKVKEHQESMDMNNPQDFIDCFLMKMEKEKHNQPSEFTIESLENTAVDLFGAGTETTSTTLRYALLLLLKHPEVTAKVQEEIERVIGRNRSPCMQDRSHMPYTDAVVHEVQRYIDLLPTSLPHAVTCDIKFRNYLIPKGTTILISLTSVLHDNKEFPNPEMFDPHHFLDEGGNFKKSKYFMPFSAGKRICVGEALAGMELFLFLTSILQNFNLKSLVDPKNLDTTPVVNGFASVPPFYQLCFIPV
Another data set has as its target CYP2D6 (Homo sapiens, UniProt P10635). Kind of data set: CYP inhibition in pooled human liver microsomes, CYP2D6. The following applies: CYP2D6, Dextromethorphandextrorphan. Format: biochemical.
A short description of data set [1]: Pharmacokinetic study, oral and i.v. administration. It is filed as in vivo, SD rats. Summed up:
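Adult male SD rats got a single 10 mg/kg dose by tail-vein injection or oral gavage. Blood was drawn from three rats predose and at 0.083–24 h; plasma was frozen at −80°C. Plasma was deproteinized with methanol containing 250 nM internal standard for LC/MS/MS. PK parameters came from a noncompartmental i.v.-bolus model.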

The test system of another data set is Balb/c mice. Kind of data set: Maximum tolerant dosage, single high-dose PPD12. Format: in vivo. The following applies: 1 g/kg PPD12. Summed up: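 Single oral gavage of test compound at 1 g/kg to Balb/c mice to assess tolerability of a single high dose.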
A further data set concerns the target CYP2C19 (Homo sapiens, UniProt P33261). Particulars: CYP2C19, S-mephenytoin4′-hydroxylation, human liver microsomes.

“Also recorded” adds a separate entry of the source. Where two headings read alike, the source gives them in different places.

Chain of CYP3A4 (P08684 whole entry): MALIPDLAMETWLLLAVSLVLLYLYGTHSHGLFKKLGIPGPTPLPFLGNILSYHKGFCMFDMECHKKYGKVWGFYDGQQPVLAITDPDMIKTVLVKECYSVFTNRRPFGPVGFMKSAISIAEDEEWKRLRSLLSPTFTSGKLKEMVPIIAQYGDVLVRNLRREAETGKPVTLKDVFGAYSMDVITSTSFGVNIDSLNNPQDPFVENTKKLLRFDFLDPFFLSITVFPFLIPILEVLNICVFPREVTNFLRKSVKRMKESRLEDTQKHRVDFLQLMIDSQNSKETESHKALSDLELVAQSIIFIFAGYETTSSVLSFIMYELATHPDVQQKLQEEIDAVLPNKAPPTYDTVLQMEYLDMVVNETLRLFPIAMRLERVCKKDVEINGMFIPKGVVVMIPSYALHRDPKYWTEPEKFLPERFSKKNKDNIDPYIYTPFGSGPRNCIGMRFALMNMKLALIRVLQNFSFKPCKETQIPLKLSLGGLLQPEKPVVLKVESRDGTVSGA
Chain of CYP2D6 (P10635 whole entry): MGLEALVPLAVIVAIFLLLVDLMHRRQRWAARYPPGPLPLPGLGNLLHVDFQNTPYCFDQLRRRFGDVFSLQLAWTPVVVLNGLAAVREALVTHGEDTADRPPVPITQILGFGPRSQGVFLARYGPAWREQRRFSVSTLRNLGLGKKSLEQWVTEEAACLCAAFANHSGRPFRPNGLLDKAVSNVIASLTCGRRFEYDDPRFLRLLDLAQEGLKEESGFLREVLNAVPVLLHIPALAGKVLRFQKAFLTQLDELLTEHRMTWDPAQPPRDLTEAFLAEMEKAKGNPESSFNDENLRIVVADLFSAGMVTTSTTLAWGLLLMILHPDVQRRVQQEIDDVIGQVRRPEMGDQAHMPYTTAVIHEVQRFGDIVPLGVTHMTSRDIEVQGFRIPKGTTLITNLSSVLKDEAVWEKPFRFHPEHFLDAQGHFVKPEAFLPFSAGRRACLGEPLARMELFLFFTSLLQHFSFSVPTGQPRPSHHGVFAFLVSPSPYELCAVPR
Chain of CYP2C19 (P33261 whole entry): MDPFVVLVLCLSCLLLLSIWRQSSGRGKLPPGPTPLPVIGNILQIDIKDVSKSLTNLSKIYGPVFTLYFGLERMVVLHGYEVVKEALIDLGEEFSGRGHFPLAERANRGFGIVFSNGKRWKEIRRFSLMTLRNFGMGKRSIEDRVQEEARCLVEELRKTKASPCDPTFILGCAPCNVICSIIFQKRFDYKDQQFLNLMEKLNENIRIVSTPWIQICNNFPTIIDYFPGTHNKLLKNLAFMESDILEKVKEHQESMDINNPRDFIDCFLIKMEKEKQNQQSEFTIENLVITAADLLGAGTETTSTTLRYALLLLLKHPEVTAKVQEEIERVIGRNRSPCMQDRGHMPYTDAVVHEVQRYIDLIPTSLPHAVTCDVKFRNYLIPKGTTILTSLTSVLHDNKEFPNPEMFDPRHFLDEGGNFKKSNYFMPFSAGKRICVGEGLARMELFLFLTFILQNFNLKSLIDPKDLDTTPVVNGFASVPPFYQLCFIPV

For the compound `COc1cccc2c1C(=O)c1c(O)c3c(c(O)c1C2=O)C[C@@](O)(C(=O)CO)C[C@@H]3O[C@H]1C[C@H](N)[C@H](O)[C@H](C)O1` [ADM, Adriamycin], the half-inhibitory concentration (IC50) (as a rule, the concentration at which inhibition is half-maximal) in the data set on KB cells (24 h) turned out to be 2380 nM; with KB cells (48 h), 390 nM; in the data set on KB cells (72 h), 71.3 nM; in the data set on KB cells (96 h) it was 35.1 nM; in the data set with KB/VCR cells (24 h) it was 151000 nM; with KB/VCR cells (48 h) it was 4780 nM. Also, the values for the IC50 in the data set with KB/VCR cells (72 h) and with KB/VCR cells (96 h) were 1520 nM and 1190 nM, respectively. In addition, the “apoptotic cells in heart tissues (TUNEL) compared to the control group” value in the data set on heart tissues is recorded as “significant increase in apoptosis”.

On to `CC1(C)[C@@H](O)CC[C@]2(C)[C@H]3C[C@@H](O)[C@@H]4[C@@H]([C@@](C)(O)CCCNCc5ccccc5)CC[C@@]4(C)[C@]3(C)CC[C@@H]12` [PPD12], for which the half-inhibitory concentration (IC50) at CYP3A4 (CYP3A4, Midazolam 1′-hydroxylation) was 1030 nM; against CYP3A4 (CYP3A4, Testosterone 6-β-hydroxylation), 8430 nM; on CYP1A2 (CYP1A2, Phenacetin 0-deethylation) it was > 33000 nM; against CYP2B6 it was 2210 nM; on CYP2C8, 9570 nM; against CYP2C9 (CYP2C9, Diclofenac4′-hydroxylation), > 33000 nM. Moreover, the IC50 against CYP2D6 stood at 11800 nM; at CYP2C19, 15000 nM. Besides, the “inhibition of CYP1A2-mediated phenacetin 0-deethylation” value against CYP1A2 (at 33 µM) was “negligible inhibition”. Further, the “inhibition of CYP2C9-mediated diclofenac4′-hydroxylation” value against CYP2C9 (at 33 µM) is “negligible inhibition”. Also, the oral absolute bioavailability in [1] (male SD rats, 10 mg/kg oral vs i.v.) was found to be 114.41±22.24%. The “bioavailability by oral administration” value in data set [1] (mouse model (so in the source)) was ~100%. In addition, the “lethal effects / tolerability of a single high dosage” value with Balb/c mice was “did not observe any lethal effects; also recorded: well tolerated”. Further, the “apoptotic cells in heart tissues (TUNEL) compared to the control group” value in the data set with heart tissues is “no obvious difference in apoptotic cells”.

Source of the values: paper PMC6176371 (Oncology Letters, 2018).
